Converted amounts (≈) assume the structure as drawn. The source made the active and inactive calls.
How the values were obtained:
Staphylococcus aureus [1] = test: Antibacterial activity against Staphylococcus aureus ATCC 49951 infected in CD1 mouse assessed as protection against bacterial infection administered 5 hrs post infection measured on day 5; format: functional
How it was run: (§1)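 Mouse lethal systemic infection: ip injection of 1 × 10^8 cfu/mouse (10−100× minimal lethal dose), E. faecalis in 50% sterile rat fecal extract, S. aureus in 0.9% NaCl. Therapy by tail-vein bolus at several doses, six mice per group. Started immediately for E. faecalis; at 1 and 5 h post-inoculation for S. aureus.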

Enterococcus faecium = test: Antibacterial activity against Enterococcus faecium 7130724 by CLSI M07-A8 method; format: functional
How it was run: (§2)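 Broth microdilution MIC run per CLSI M07-A8 (2009).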

Enterococcus faecalis [2] = test: Antibacterial activity against Enterococcus faecalis ATCC 29212 by CLSI M07-A8 method; format: functional; how it was run: as §2
Streptococcus pneumoniae = test: Antibacterial activity against Streptococcus pneumoniae by CLSI M07-A8 method; format: functional, organism-based; how it was run: as §2
Enterococcus faecalis [3] = test: Antibacterial activity against Enterococcus faecalis isolate NB04025 infected in CD1 mouse assessed as protection against bacterial infection administered immediately after infection measured on day 5; format: functional; conditions: isolate NB04025, 120 h; how it was run: as §1
Streptococcus pyogenes = test: Antibacterial activity against Streptococcus pyogenes ATCC BAA-595 by CLSI M07-A8 method; format: functional; how it was run: as §2
Staphylococcus aureus [4] = test: Antibacterial activity against methicillin-resistant Staphylococcus aureus isolate A4.018 by CLSI M07-A8 method; format: functional
Staphylococcus aureus [5] = test: Antibacterial activity against GE2270-A-resistant Staphylococcus aureus harboring tufA G258D mutant gene by CLSI M07-A8 method; format: functional

Row | Compound | ED50 (Staphylococcus aureus [1]) [mg/kg] | MIC (Enterococcus faecium) [µg/mL] | MIC (Enterococcus faecalis [2]) [µg/mL] | Activity (Streptococcus pneumoniae) | ED50 (Enterococcus faecalis [3]) [mg/kg] | MIC (Streptococcus pyogenes) [µg/mL] | MIC (Staphylococcus aureus [4]) [µg/mL] | MIC (Staphylococcus aureus [5]) [µg/mL] | Activity (Staphylococcus aureus [5])
1 | CNC(=O)C[C@@H]1NC(=O)c2csc(n2)-c2ccc(-c3nc(NC(=O)c4ccc(C(=O)O)cn4)cs3)nc2-c2csc(n2)-c2csc(n2)[C@H]([C@@H](O)c2ccccc2)NC(=O)CNC(=O)c2nc(sc2COC)[C@H](C(C)C)NC(=O)c2nc1sc2C | 4.4 | < 0.06 | 0.125 (≈ 0.1 µM) | Active | 0.8 | 4 (≈ 3.21 µM) | 0.25 (≈ 0.201 µM) | – | –
2 | CNC(=O)C[C@@H]1NC(=O)c2csc(n2)-c2ccc(-c3nc(NC(=O)NCCC(=O)O)cs3)nc2-c2csc(n2)-c2csc(n2)[C@H]([C@@H](O)c2ccccc2)NC(=O)CNC(=O)c2nc(sc2COC)[C@H](C(C)C)NC(=O)c2nc1sc2C | – | 2 (≈ 1.65 µM) | 1 (≈ 0.825 µM) | Active | – | 8 (≈ 6.6 µM) | 1 (≈ 0.825 µM) | > 32 | –
3 | CNC(=O)C[C@@H]1NC(=O)c2csc(n2)-c2ccc(-c3nc(-n4cnc(C(=O)O)c4)cs3)nc2-c2csc(n2)-c2csc(n2)[C@H]([C@@H](O)c2ccccc2)NC(=O)CNC(=O)c2nc(sc2COC)[C@H](C(C)C)NC(=O)c2nc1sc2C | – | > 32 | 4 (≈ 3.36 µM) | Active | – | > 32 | 4 (≈ 3.36 µM) | > 32 | –
4 | CNC(=O)C[C@@H]1NC(=O)c2csc(n2)-c2ccc(-c3nc(NC(=O)OCCN)cs3)nc2-c2csc(n2)-c2csc(n2)[C@H]([C@@H](O)c2ccccc2)NC(=O)CNC(=O)c2nc(sc2COC)[C@H](C(C)C)NC(=O)c2nc1sc2C | – | 1 (≈ 0.845 µM) | 1 (≈ 0.845 µM) | Active | – | 16 (≈ 13.5 µM) | 1 (≈ 0.845 µM) | – | inactive
5 | CNC(=O)C[C@@H]1NC(=O)c2csc(n2)-c2ccc(-c3nc(NC(=O)OC4CC(C)(C)NC(C)(C)C4)cs3)nc2-c2csc(n2)-c2csc(n2)[C@H]([C@@H](O)c2ccccc2)NC(=O)CNC(=O)c2nc(sc2COC)[C@H](C(C)C)NC(=O)c2nc1sc2C | – | 0.5 (≈ 0.391 µM) | 1 (≈ 0.781 µM) | Active | – | 8 (≈ 6.25 µM) | 1 (≈ 0.781 µM) | – | inactive
6 | CNC(=O)C[C@@H]1NC(=O)c2csc(n2)-c2ccc(-c3nc(NS(C)(=O)=O)cs3)nc2-c2csc(n2)-c2csc(n2)[C@H]([C@@H](O)c2ccccc2)NC(=O)CNC(=O)c2nc(sc2COC)[C@H](C(C)C)NC(=O)c2nc1sc2C | – | 4 (≈ 3.41 µM) | 2 (≈ 1.7 µM) | Active | – | > 32 | 2 (≈ 1.7 µM) | > 32 | –
7 | CNC(=O)C[C@@H]1NC(=O)c2csc(n2)-c2ccc(-c3nc(NC(=O)CC[C@H](N)C(=O)O)cs3)nc2-c2csc(n2)-c2csc(n2)[C@H]([C@@H](O)c2ccccc2)NC(=O)CNC(=O)c2nc(sc2COC)[C@H](C(C)C)NC(=O)c2nc1sc2C | – | > 32 | > 32 | Active | – | > 32 | > 32 | – | inactive
8 | CNC(=O)C[C@@H]1NC(=O)c2csc(n2)-c2ccc(-c3nc(NC(=O)OCCCN)cs3)nc2-c2csc(n2)-c2csc(n2)[C@H]([C@@H](O)c2ccccc2)NC(=O)CNC(=O)c2nc(sc2COC)[C@H](C(C)C)NC(=O)c2nc1sc2C | – | 1 (≈ 0.835 µM) | 1 (≈ 0.835 µM) | Active | – | 16 (≈ 13.4 µM) | 1 (≈ 0.835 µM) | – | inactive
9 | CNC(=O)C[C@@H]1NC(=O)c2csc(n2)-c2ccc(-c3nc(NS(N)(=O)=O)cs3)nc2-c2csc(n2)-c2csc(n2)[C@H]([C@@H](O)c2ccccc2)NC(=O)CNC(=O)c2nc(sc2COC)[C@H](C(C)C)NC(=O)c2nc1sc2C | – | 4 (≈ 3.4 µM) | 2 (≈ 1.7 µM) | Active | – | > 32 | 4 (≈ 3.4 µM) | > 32 | –
10 | CNC(=O)C[C@@H]1NC(=O)c2csc(n2)-c2ccc(-c3nc(NC(=O)CCCC(=O)O)cs3)nc2-c2csc(n2)-c2csc(n2)[C@H]([C@@H](O)c2ccccc2)NC(=O)CNC(=O)c2nc(sc2COC)[C@H](C(C)C)NC(=O)c2nc1sc2C | – | 0.5 (≈ 0.413 µM) | 0.25 (≈ 0.207 µM) | Active | – | 8 (≈ 6.61 µM) | 0.25 (≈ 0.207 µM) | – | inactive
11 | CNC(=O)C[C@@H]1NC(=O)c2csc(n2)-c2ccc(-c3nc(NC(=O)COCC(=O)O)cs3)nc2-c2csc(n2)-c2csc(n2)[C@H]([C@@H](O)c2ccccc2)NC(=O)CNC(=O)c2nc(sc2COC)[C@H](C(C)C)NC(=O)c2nc1sc2C | – | 2 (≈ 1.65 µM) | 0.5 (≈ 0.412 µM) | Active | – | 4 (≈ 3.3 µM) | 0.5 (≈ 0.412 µM) | – | inactive
12 | CNC(=O)C[C@@H]1NC(=O)c2csc(n2)-c2ccc(-c3nc(NC(=O)OCCC[C@H](N)C(=O)O)cs3)nc2-c2csc(n2)-c2csc(n2)[C@H]([C@@H](O)c2ccccc2)NC(=O)CNC(=O)c2nc(sc2COC)[C@H](C(C)C)NC(=O)c2nc1sc2C | – | 32 (≈ 25.5 µM) | 8 (≈ 6.37 µM) | Active | – | 8 (≈ 6.37 µM) | 8 (≈ 6.37 µM) | – | inactive
13 | CNC(=O)C[C@@H]1NC(=O)c2csc(n2)-c2ccc(-c3nc(NC(=O)OCCCCCN)cs3)nc2-c2csc(n2)-c2csc(n2)[C@H]([C@@H](O)c2ccccc2)NC(=O)CNC(=O)c2nc(sc2COC)[C@H](C(C)C)NC(=O)c2nc1sc2C | – | 0.5 (≈ 0.408 µM) | 0.5 (≈ 0.408 µM) | Active | – | 8 (≈ 6.53 µM) | 1 (≈ 0.816 µM) | – | inactive
14 | CNC(=O)C[C@@H]1NC(=O)c2csc(n2)-c2ccc(-c3nc(NC(=O)OCCCCN)cs3)nc2-c2csc(n2)-c2csc(n2)[C@H]([C@@H](O)c2ccccc2)NC(=O)CNC(=O)c2nc(sc2COC)[C@H](C(C)C)NC(=O)c2nc1sc2C | 6.48 | 1 (≈ 0.825 µM) | 0.5 (≈ 0.413 µM) | Active | – | 8 (≈ 6.6 µM) | 1 (≈ 0.825 µM) | – | inactive
15 | CNC(=O)C[C@@H]1NC(=O)c2csc(n2)-c2ccc(-c3nc(NC(=O)CC(=O)O)cs3)nc2-c2csc(n2)-c2csc(n2)[C@H]([C@@H](O)c2ccccc2)NC(=O)CNC(=O)c2nc(sc2COC)[C@H](C(C)C)NC(=O)c2nc1sc2C | – | 2 (≈ 1.69 µM) | 1 (≈ 0.846 µM) | Active | – | 8 (≈ 6.77 µM) | 1 (≈ 0.846 µM) | – | inactive
16 | CNC(=O)C[C@@H]1NC(=O)c2csc(n2)-c2ccc(-c3nc(NC(=O)CC[C@@H](C)C(=O)O)cs3)nc2-c2csc(n2)-c2csc(n2)[C@H]([C@@H](O)c2ccccc2)NC(=O)CNC(=O)c2nc(sc2COC)[C@H](C(C)C)NC(=O)c2nc1sc2C | – | 0.25 (≈ 0.204 µM) | 0.125 (≈ 0.102 µM) | Active | – | 4 (≈ 3.27 µM) | 0.25 (≈ 0.204 µM) | – | inactive
17 | CNC(=O)C[C@@H]1NC(=O)c2csc(n2)-c2ccc(-c3nc(NC(=O)OCCN4CCOCC4)cs3)nc2-c2csc(n2)-c2csc(n2)[C@H]([C@@H](O)c2ccccc2)NC(=O)CNC(=O)c2nc(sc2COC)[C@H](C(C)C)NC(=O)c2nc1sc2C | – | 0.5 (≈ 0.399 µM) | 0.5 (≈ 0.399 µM) | Active | – | > 32 | 1 (≈ 0.798 µM) | – | inactive
